ChEMBL document CHEMBL3272200, “Synthsis and antitumor properties of bis(quinaldine) derivatives” (J Med Chem, 1977)

Tests used:
[1] = system: Calf thymus DNA; test: Binding affinity to calf thymus DNA assessed as change in melting temperature at 10 uM by spectrophotometer analysis; format: nucleic-acid assay; details: Bos taurus
In short: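 Drug at 1×10^-5 M with 15 μg/mL calf thymus DNA in 5 mM phosphate buffer, pH 7.4. Absorbance followed at 260 nm while temperature rose at 1.0 °C/min to give the melting temperature.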

[2] = system: Calf thymus DNA; test: Binding affinity to calf thymus DNA assessed as inhibition of DNA-dependent Escherichia coli RNA polymerase activity by measuring [14C]ATP incorporation at 0.1 mM by liquid scintillation spectrometer analysis; format: nucleic-acid assay; details: Bos taurus
In short: (§1)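 0.125 mL mix: Tris-HCl pH 8.0 5 μmol, MgCl2 1.25 μmol, β-mercaptoethanol 1.25 μmol, CTP/UTP/GTP 0.019 μmol each, [8-14C]ATP 0.019 μmol, calf thymus DNA 3.65 μg. Compound in 5 μL MeOH (MeOH-only controls) added before the E. coli enzyme. Incubated 10 min at 37. Acid-insoluble label collected by filter-disk method and scintillation counted. Triplicates.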

[3] = system: Calf thymus DNA; test: Binding affinity to calf thymus DNA assessed as inhibition of DNA-dependent Escherichia coli RNA polymerase activity by measuring [14C]ATP incorporation at 50 uM by liquid scintillation spectrometer analysis; format: nucleic-acid assay; details: Bos taurus; in short: as §1
[4] = system: Calf thymus DNA; test: Binding affinity to calf thymus DNA assessed as inhibition of DNA-dependent Escherichia coli RNA polymerase activity by measuring [14C]ATP incorporation at 10 uM by liquid scintillation spectrometer analysis; format: nucleic-acid assay; details: Bos taurus; in short: as §1
[5] = system: Calf thymus DNA; test: Binding affinity to calf thymus DNA assessed as inhibition of DNA-dependent Escherichia coli RNA polymerase activity by measuring [14C]ATP incorporation at 7.5 uM by liquid scintillation spectrometer analysis; format: nucleic-acid assay; details: Bos taurus; in short: as §1
[6] = system: Calf thymus DNA; test: Binding affinity to calf thymus DNA assessed as inhibition of DNA-dependent Escherichia coli RNA polymerase activity by measuring [14C]ATP incorporation at 5 uM by liquid scintillation spectrometer analysis; format: nucleic-acid assay; details: Bos taurus; in short: as §1
[7] = system: Calf thymus DNA; test: Binding affinity to calf thymus DNA assessed as inhibition of DNA-dependent Escherichia coli RNA polymerase activity by measuring [14C]ATP incorporation at 2.5 uM by liquid scintillation spectrometer analysis; format: nucleic-acid assay; details: Bos taurus; in short: as §1
[8] = system: Calf thymus DNA; test: Binding affinity to calf thymus DNA assessed as inhibition of DNA-dependent Escherichia coli RNA polymerase activity by measuring [14C]ATP incorporation by liquid scintillation spectrometer analysis; format: nucleic-acid assay; details: for inhibition: Bos taurus; for IC50: read-out: I50; in short: as §1
[9] = system: P388; test: Antitumor activity against mouse P388 cells assessed as mean animal survival time at 6.25 mg/kg administered qd for 1 to 9 days relative to control; format: functional
In short: (§2)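 P-388 leukemia survival test. The value is T/C: mean or median survival time of treated animals divided by that of control animals, expressed as a percentage. A compound counts as active if it gives reproducible T/C values of 125% or more.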

[10] = Retardation factor of the compound using n-BuOH-AcOH-H2O at ratio of 3:1:2 as solvent system by silica gel based chromatography; format: physicochemical
[11] = system: P388; test: Antitumor activity against mouse P388 cells assessed as mean animal survival time at 25 mg/kg administered qd for 1 to 9 days relative to control; format: functional; in short: as §2
[12] = system: P388; test: Antitumor activity against mouse P388 cells assessed as mean animal survival time at 12.5 mg/kg administered qd for 1 to 9 days relative to control; format: functional; in short: as §2
[13] = system: P388; test: Antitumor activity against mouse P388 cells assessed as mean animal survival time at 400 mg/kg administered qd for 1 to 9 days relative to control; format: functional; in short: as §2
[14] = system: P388; test: Antitumor activity against mouse P388 cells assessed as mean animal survival time at 100 mg/kg administered qd for 1 to 9 days relative to control; format: functional; in short: as §2

## Cc1cc(NCCCCCCCCNc2cc(C)nc3cc(N)ccc23)c2ccc(N)cc2n1
[1]
  ΔTm: 18.5 °C
[2]
  inhibition: 97%
[3]
  inhibition: 95%
[4]
  inhibition: 95%
[5]
  inhibition: 91%
[6]
  inhibition: 38%
[7]
  inhibition: 0%
[8]
  inhibition: Dose-dependent effect

## CC(=O)O.Cc1cc(NCCCCCCCCNc2cc(C)nc3cc(N)ccc23)c2ccc(N)cc2n1
[9]
  T/C: 134%

## Cc1cc(NCCCCNCCCNc2cc(C)nc3cc(N)ccc23)c2ccc(N)cc2n1.Cl
[8]
  IC50: 6 µM
[10]
  Rf: 0.5

## Cc1cc(NCCCNCCCNc2cc(C)nc3cc(N)ccc23)c2ccc(N)cc2n1.Cl
[8]
  IC50: 6 µM
[10]
  Rf: 0.57

## CC(=O)O.Cc1cc(NCCCCCCNc2cc(C)nc3cc(N)ccc23)c2ccc(N)cc2n1
[11]
  T/C: 158%

## Cc1cc(NCCCCNCCCNc2cc(C)nc3cc([N+](=O)[O-])ccc23)c2ccc([N+](=O)[O-])cc2n1.Cl
[12]
  T/C: 150%
[10]
  Rf: 0.73

## Cc1cc(NCCCCCCCCNc2cc(C)nc3cc([N+](=O)[O-])ccc23)c2ccc([N+](=O)[O-])cc2n1.Cl
[12]
  T/C: 110%
[10]
  Rf: 0.8

## CC(=O)O.Cc1cc(NCCCNCCCNc2cc(C)nc3cc(N)ccc23)c2ccc(N)cc2n1
[12]
  T/C: 150%

## Cc1cc(NCCCCCCNc2cc(C)nc3cc(N)ccc23)c2ccc(N)cc2n1
[1]
  ΔTm: 19 °C
[2]
  inhibition: 97%
[3]
  inhibition: 93%
[4]
  inhibition: 91%
[5]
  inhibition: 50%
[6]
  inhibition: 29%
[7]
  inhibition: 0%
[8]
  inhibition: Dose-dependent effect

## Cc1cc(NCCCCCCCCNc2cc(C)nc3cc(N)ccc23)c2ccc(N)cc2n1.Cl
[8]
  IC50: 6 µM
[10]
  Rf: 0.7

## Cc1cc(NCCCCNCCCNc2cc(C)nc3cc(N)ccc23)c2ccc(N)cc2n1
[1]
  ΔTm: 19.5 °C
[2]
  inhibition: 92%
[3]
  inhibition: 94%
[4]
  inhibition: 95%
[5]
  inhibition: 38%
[6]
  inhibition: 17%
[7]
  inhibition: 0%
[8]
  inhibition: Dose-dependent effect

## Cc1cc(NCCCNCCCNc2cc(C)nc3cc(N)ccc23)c2ccc(N)cc2n1
[1]
  ΔTm: 22.5 °C
[2]
  inhibition: 94%
[3]
  inhibition: 98%
[4]
  inhibition: 96%
[5]
  inhibition: 31%
[6]
  inhibition: 9%
[7]
  inhibition: 0%
[8]
  inhibition: Dose-dependent effect

## Cc1cc(NCCCNCCCNc2cc(C)nc3cc([N+](=O)[O-])ccc23)c2ccc([N+](=O)[O-])cc2n1.Cl
[11]
  T/C: 150%
[10]
  Rf: 0.69

## CC(=O)O.Cc1cc(NCCCCCCCNc2cc(C)nc3cc(N)ccc23)c2ccc(N)cc2n1
[9]
  T/C: 196%

## Cc1cc(NCCCCCCNc2cc(C)nc3cc(N)ccc23)c2ccc(N)cc2n1.Cl
[8]
  IC50: 6 µM
[10]
  Rf: 0.6

## Cc1cc(NCCCCCCCNc2cc(C)nc3cc(N)ccc23)c2ccc(N)cc2n1.Cl
[8]
  IC50: 6 µM
[10]
  Rf: 0.63

## CC(=O)O.Cc1cc(NCCCCNCCCNc2cc(C)nc3cc(N)ccc23)c2ccc(N)cc2n1
[11]
  T/C: 165%

## Cc1cc(NCCCCCCCNc2cc(C)nc3cc(N)ccc23)c2ccc(N)cc2n1
[1]
  ΔTm: 17 °C
[2]
  inhibition: 98%
[3]
  inhibition: 98%
[4]
  inhibition: 63%
[5]
  inhibition: 24%
[6]
  inhibition: 0%
[7]
  inhibition: 0%
[8]
  inhibition: Dose-dependent effect

## Cc1cc(NCCCCCCNc2cc(C)nc3ccc(N)cc23)c2cc(N)ccc2n1.Cl
[13]
  T/C: 254%
[1]
  ΔTm: 18 °C

## Cc1cc(NCCCCCCNc2cc(C)nc3cc([N+](=O)[O-])ccc23)c2ccc([N+](=O)[O-])cc2n1.Cl
[14]
  T/C: 99%
[10]
  Rf: 0.77

## Cc1cc(NCCCCCCCNc2cc(C)nc3cc([N+](=O)[O-])ccc23)c2ccc([N+](=O)[O-])cc2n1.Cl
[12]
  T/C: 149%
[10]
  Rf: 0.79
